{"data": "Experimental data collected from several papers", "cell line": "ACHN", "effect on": "cell growth or viability", "note": "Compare with care: the assays were run in different laboratories. pIC50: −log10 of the molar value."}
{"Structure (SMILES)": "COc1ccc(C(=O)/C=C/c2ccccc2Br)cc1S(N)(=O)=O", "method": "SRB", "time": "48 h", "measurement": "GI50", "result": "1800 nM"}
{"Structure (SMILES)": "S=C([S][Au-][P+](CCCCCC[P+]([Au-][S]C(=S)n1cccn1)(c1ccccc1)c1ccccc1)(c1ccccc1)c1ccccc1)n1cccn1", "measurement": "GI50", "result": "1450 nM"}
{"Structure (SMILES)": "CC1=CC(=O)C(C(C)C)=CC1=O", "method": "CCK-8", "time": "48 h", "measurement": "pIC50", "result": 4.28}
{"Structure (SMILES)": "COc1cc(-c2ccc(-c3ccc(C(=N)N)nc3)s2)cc(OC)c1OC", "measurement": "GI50", "result": "1730 nM"}
{"Structure (SMILES)": "COc1ccc(C(=O)/C=C/c2cc3c(cc2Br)OCO3)cc1S(N)(=O)=O", "method": "SRB", "concentration": "10 µM", "measurement": "inhibition", "result": "123%"}
{"Structure (SMILES)": "COc1cccc(Oc2ccccc2NC(=O)CNC(=O)c2cccc3ccccc23)c1", "method": "SRB", "time": "48 h", "measurement": "GI50", "result": "398 nM"}
{"Structure (SMILES)": "Cc1cc(C)n(C(=S)[S][Au][PH](CCCCCC[PH]([Au][S]C(=S)n2nc(C)cc2C)(c2ccccc2)c2ccccc2)(c2ccccc2)c2ccccc2)n1", "measurement": "GI50", "result": "752 nM"}
{"Structure (SMILES)": "COc1ccc(-c2ccc(-c3ccc(C(=N)N)nc3)s2)cc1Cl", "measurement": "GI50", "result": "1770 nM"}
